Only some compounds are listed: those with a hit (about 5.9% of all), similar ones and a draw of the others.
DAT uptake mod: human DAT dopamine uptake with cocaine, either direction | LLC-PK1 hDAT cells, [14C]-dopamine uptake with cocaine IC80; actives deviate in either direction | B-score at 10 µM | 110,000 compounds, 1.3% hits;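 active = Z score or B-score, a plate-position-corrected score, falls beyond the plate's 99.7% confidence bounds, in either direction; inactive = both scores lie inside the 99.7% bounds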;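 note: scored against the spread of the other compound wells on the same plate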
HIV Rev-RRE inh: disrupts HIV-1 Rev binding to RRE RNA; Rev peptide-RRE RNA binding, FRET; inhibition, % at 8 µM; 97,000 compounds, 0.79% hits; AID 704;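 active = inhibition above the screen-wide mean plus 3 SD, cut at about 35% in these data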;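 note: 0% = median DMSO wells and 100% = median Neomycin B control wells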
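Probe or stimulus: fluorescein-Rev peptide as binding partner; assay system: Cy5-tagged RRE RNA duplex with fluorescein-tagged Rev peptide; timing: 5 min compound–RNA preincubation, then 15 min with peptide, 25 °C; medium: HEPES pH 7.5 buffer with KCl, MgCl2, NaCl and EDTA; signal: fluorescein-to-Cy5 FRET, 480 nm excitation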
Phagocytosis inh: macrophage phagocytosis inhibition; J774A.1 macrophage IgG-bead phagocytosis, imaging; inhibition, % at 5 µM; 110,000 compounds, 0.07% hits;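 active = inhibition above the mean of the plate negative controls plus 5 SD, cut at about 13% in these data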;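 note: phagocytic index as fraction of beads internalized from green versus red external bead signal; plate controls were DMSO negative control for no effect and cytochalasin-D positive control for full effect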
Measles CPE: protection of cells from measles virus; Measles virus-infected cells, CPE protection, absorbance; protection (pct of control), % at 4 µM; 140,000 compounds, 1.5% hits; in the data active = protection mostly above about 24%, no sharp cut-off; inactive = mostly below about 26%
PTK2B oligo ant: Pyk2 (human) oligomerization antagonism | Q14289 | Q293 cells, Pyk2 FERM NanoBiT luminescence; active compounds read low | z-score (the deposit names both 25 µM and 10 µM) | 99,000 compounds, 0.83% hits | AID 1347419;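 active = Z-score of -3 or lower, scaled per plate to the spread of control and sample wells; inactive = z-score above -3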;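 note: negative z-score means lost luminescence so less FERM oligomerization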
Cav3 T inh: inhibitors of human Cav3.2 T-type calcium channel; O95180; Cav3.2-expressing cells, Fluo-4 calcium fluorescence FDSS; active compounds read low; B-score at 10 µM; 100,000 compounds, 4% hits; AID 449739;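 active = single-dose well whose peak fluorescence ratio is a statistical outlier from its plate by either plate-standardised score or position-corrected B-score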
* marks the source's active call; other numbers are inactive results; . = no result given; [ ] = dose if it differs, or a comment.

SMILES	DAT uptake mod	HIV Rev-RRE inh	Phagocytosis inh	Measles CPE	PTK2B oligo ant	Cav3 T inh
CCOc1cc(CNc2cccc3ccccc23)cc(Br)c1OCC(=O)NC(C)(C)C	-0.371	3.2	0.3	4.1	-3.74*	-1.9
O=c1cc(O)nc(SCc2ccc(Cl)cc2)[nH]1	0.859	5.6	-1.0	18.5	-0.26	-6.93*
CCCCNC(=S)N/N=C/c1ccccc1F	.	.	-7.0	12.9	.	.
CC(C)NC(=S)NCc1cccnc1	.	.	-6.0	50.7*	.	.
COc1ccc(C2C=C(c3ccccc3)Nc3nc(NC(C)=O)nn32)cc1 (stereo not given)	1.02	42.4*	1.3	9.9	.	-0.155
Cc1ccc(S(=O)(=O)NCC(=O)OC(C(=O)c2ccccc2)c2ccccc2)cc1 (stereo not given)	-0.377	5.1	-1.7	6.5	0.56	-3.54*
O=C1c2ccccc2C(Nc2ccc3c(c2)OCCO3)N1Cc1ccccc1 (stereo not given)	-0.388	.	-0.4	7.5	.	-6.19*
CNC(=O)NC(=O)COC(=O)c1ccc(-n2c(C)ccc2C)cc1	.	.	-8.4	4.9	.	.
CC(C)CCn1c(=O)c2ccccc2n2c(COC(=O)c3ccc(S(=O)(=O)N(C)C)cc3)nnc12	.	.	1.0	.	.	.
CCC(=C(c1ccc(OC)cc1)c1ccc(OC)cc1)c1cn(CC(O)CN2CCN(C)CC2)c2ccccc12 (stereo not given)	.	3.4	-1.2	19.2	.	.
CCCOc1ccc(C(=O)NNC(=S)NC(C)=O)cc1	0.985	-5.2	.	5.1	-0.17	1.17
CCOC(=O)CN1C=C(c2ccc3ccccc3n2)C(C[N+](=O)[O-])c2ccccc21 (stereo not given)	1.46	93.6*[fluorescence artefact?]	-0.6	8.3	-0.47	-4.89*
CC1(C)CC(=O)CC(=O)/C1=N\Nc1c(Cl)cc(Cl)cc1Cl	.	.	-6.8	9.0	.	.
COc1ccc2c(c1)C(SCC(=O)NCCc1ccc(Cl)cc1)CC(C)(C)O2 (stereo not given)	.	.	.	10.6	.	.
CC1(C)Cc2c(sc3nc(N/N=C/c4ccccc4)[nH]c(=O)c23)CO1	.	.	-0.6	21.1*	.	.
NC(=O)c1cc2cc(Cl)ccc2oc1=Nc1cccc(C(F)(F)F)c1	.	.	.	4.3	.	.
CCOc1ccccc1NC(=S)N(Cc1cc2ccc(C)cc2[nH]c1=O)CC1CCCN1CC (stereo not given)	.	.	4.5	13.4	.	.
O=C(C1CCCCC1)N1CCCC(c2nc3c(nnn3Cc3ccccc3)c(=O)[nH]2)C1 (stereo not given)	2.37*	-0.6	-0.3	5.0	-0.37	0.201
Cn1c(CNc2cccc(Cl)c2)nnc1SCC(=O)OC1CCCCC1	-0.451	11.2	-0.5	8.8	0.19	-8.54*
COc1ccc(OC)c(/C=c2\sc3nc(-c4cccs4)nn3c2=O)c1	-0.626	57.4*	-0.5	1.3	0.4	-2.38
C[N+]1(CCCCCCC(=O)/C=N/O)CCCCCC1	-0.663	9.6	-1.1	32.4*	-0.06	0.119
Cc1c(O)ccc(/C(Cc2ccc3ccccc3n2)=N\O)c1O	1.26	3.9	.	3.8	-2.68	-4.79*
C=CCn1c(SCC(=O)NCc2ccccc2)nnc1-c1ccccc1O	0.601	11.4	1.5	20.1	0.08	0.303
Cc1cc(NC(=O)CSc2cn(CCNC(=O)c3ccc(Cl)cc3)c3ccccc23)no1	-0.0495	.	1.1	2.3	.	-6.13*
Cc1ccccc1NC(NC(=O)OCCn1c([N+](=O)[O-])cnc1C)C(Cl)(Cl)Cl (stereo not given)	.	.	5.1	7.5	.	.
SMILES	DAT uptake mod	HIV Rev-RRE inh	Phagocytosis inh	Measles CPE	PTK2B oligo ant	Cav3 T inh
O=C(NC(=S)Nc1ccc(Oc2ccccc2)cc1)c1ccc(Cl)cc1	2.58*	5.0	0.1	20.2	1.52	-2.11
CNc1nnc(-c2ccc(N(C)C)cc2)s1	-0.072	-0.1	.	3.2	-0.72	0.677
NNC(=O)[C@H]1C[C@@H]1c1ccccc1	.	.	-13.4	20.3	.	.
CCC(c1nnnn1Cc1ccco1)N1CCN(C(=O)c2ccco2)CC1 (stereo not given)	-0.0552	6.0	-0.6	34.0	0.4	0.812
O=C(NC1CCCCC1)N1CCSC1=Nc1ccccc1	-0.208	7.8	1.1	16.5	-0.38	-3.99*
O=C1c2ccccc2NC(c2c(Cl)cccc2Cl)N1Cc1ccccc1 (stereo not given)	0.982	7.5	1.9	10.0	-1.69	-10.5*
CCN1c2cccc3cccc(c23)S1(=O)=O	.	5.8	.	18.4	0.52	.
Cc1cccc(-c2nc(CN3CCCC(C(=O)NC4CCCCC4)C3)c(C)o2)c1 (stereo not given)	-0.0197	0.7	.	9.8	0.7	-5.08*

High-throughput results deposited in PubChem by several laboratories.
